Data: BindingDB's records for doi:10.1021/jm020334u (Roche Discovery Welwyn, 2003)

Biological target: Polymerase acidic protein (Influenza A virus (strain A/Puerto Rico/8/1934 H1N1), UniProt P03433)
Assay: Inhibitory concentration against cap-dependent endonuclease activity of influenza virus RNP
Procedure, shortened: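 Gel-based cap-dependent endonuclease assay. 1 nM influenza RNP was incubated with 0.1 nM cap-labeled 20-mer G20 RNA in 50 mM Tris-HCl pH 8 with 1 mM MgCl₂, 20 mM KCl, 1 U/μL RNase inhibitor and 0.3% Triton X-100, for 5 min at 31 °C. Cleavage products were resolved on polyacrylamide gels and quantified by phosphorimager. IC50 came from dose–response curves.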

| Structure (SMILES) | IC50 |
| --- | --- |
| CC(C)C=c1[nH]c(=Cc2ccc(F)cc2)c(=O)[nH]c1=O [3-(4-fluorobenzylidene)-5-isobutylpyrazine-2,6(1H,3H)-dione] | > 365 µM |
| COCOn1c(=O)c(=CC(C)C)[nH]c(=CC(C)C)c1=O [(3Z)-5-isobutyl-1-(methoxymethoxy)-3-(2-methylpropylidene)pyrazine-2,6(1H,3H)-dione] | > 355 µM |
